Measurements from publication PMC8349895 (Bioorganic & medicinal chemistry letters, 2021).

Key:
hM1 [1] = molecular target: T1, hM1 (Homo sapiens, UniProt P11229); experiment: Calcium mobilization PAM assay in hM1-CHO cells with EC20 acetylcholine; type: cell-based; conditions: PAM mode
T1 sequence (P11229 1-460): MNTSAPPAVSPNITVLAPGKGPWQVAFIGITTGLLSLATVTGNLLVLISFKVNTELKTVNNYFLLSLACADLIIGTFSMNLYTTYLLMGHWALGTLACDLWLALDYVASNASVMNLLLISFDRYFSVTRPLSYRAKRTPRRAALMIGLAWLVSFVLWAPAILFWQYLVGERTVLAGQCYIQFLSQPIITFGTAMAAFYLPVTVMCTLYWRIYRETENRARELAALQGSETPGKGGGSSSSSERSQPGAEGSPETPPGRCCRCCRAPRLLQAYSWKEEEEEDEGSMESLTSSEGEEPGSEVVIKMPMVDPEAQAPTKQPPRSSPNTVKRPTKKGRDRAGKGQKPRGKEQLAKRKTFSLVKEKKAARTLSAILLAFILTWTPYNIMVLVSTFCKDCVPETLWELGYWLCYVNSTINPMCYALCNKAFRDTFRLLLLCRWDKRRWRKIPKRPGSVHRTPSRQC

hM4 = molecular target: T2, hM4 (Homo sapiens, UniProt P08173); experiment: Calcium mobilization PAM selectivity assay, hM4; type: cell-based
T2 sequence (P08173 1-479): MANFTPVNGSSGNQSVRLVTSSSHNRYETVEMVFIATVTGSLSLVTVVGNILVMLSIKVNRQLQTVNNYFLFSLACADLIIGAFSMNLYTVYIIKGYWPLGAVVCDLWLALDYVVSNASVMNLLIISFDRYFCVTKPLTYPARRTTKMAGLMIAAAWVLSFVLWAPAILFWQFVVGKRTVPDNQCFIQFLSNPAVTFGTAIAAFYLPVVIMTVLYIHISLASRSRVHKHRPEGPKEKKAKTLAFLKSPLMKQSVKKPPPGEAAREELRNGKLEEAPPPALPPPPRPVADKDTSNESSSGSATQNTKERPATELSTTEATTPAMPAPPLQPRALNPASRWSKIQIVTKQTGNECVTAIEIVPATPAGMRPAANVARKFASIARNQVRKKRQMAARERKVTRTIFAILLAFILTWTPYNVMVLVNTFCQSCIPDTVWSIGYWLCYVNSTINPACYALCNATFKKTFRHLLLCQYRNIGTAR

hM1 [2] = molecular target: T1, hM1; experiment: Calcium mobilization agonist mode in hM1-CHO cells, no exogenous ACh; type: cell-based; conditions: no exogenous acetylcholine
Outline: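 Calcium mobilization in CHO cells expressing human M1, run without added acetylcholine to measure direct agonist activity and derive agonist EC50. Values are means of one to three independent experiments, each run in triplicate.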

[3] = Predicted hepatic clearance, human; type: in vitro ADME
[4] = Predicted hepatic clearance, rat; type: in vitro ADME

Cn1cc2c(-c3cc(F)c(CN4Cc5nc[nH]c5C4=O)c(F)c3)cccc2n1 [Compound 8a]
hM1 activity (in words) (hM1 [1]): inactive

Cn1cc2c(-c3cc(F)c(CN4Cc5ncoc5C4=O)c(F)c3)cccc2n1 [Compound 12a]
hM1 activity (in words) (hM1 [1]): inactive

Cn1cc2cc(-c3ccc(CN4Cc5ncsc5C4=O)c(F)c3)ccc2n1 [Compound 8b]
EC50 (hM4): > 10 µM
hM1 agonist activity (hM1 [2]): devoid of any hM1 agonist activity
hClhep [3]: 10.4 mL/min/kg
rClhep [4]: 43 mL/min/kg

Cn1cc2c(-c3cc(F)c(CN4Cc5ocnc5C4=O)c(F)c3)cccc2n1 [Compound 12b]
hM1 activity (in words) (hM1 [1]): inactive

Cc1[nH]cc2c1C(=O)N(Cc1c(F)cc(-c3cccc4nn(C)cc34)cc1F)C2 [Compound 25a]
hM1 activity (in words) (hM1 [1]): inactive

Cn1cc2c(-c3cc(F)c(CN4Cc5cnn(CC6CCCO6)c5C4=O)c(F)c3)cccc2n1 (stereo not drawn) [Compound 20a]
EC50 (hM4): > 10 µM
hM1 agonist activity (hM1 [2]): devoid of any hM1 agonist activity
hClhep [3]: 18.6 mL/min/kg
rClhep [4]: 58.7 mL/min/kg
